From ChEMBL document CHEMBL1914430, “Synthesis of some new 1,3,5-trisubstituted pyrazolines bearing benzene sulfonamide as anticancer and anti-inflammatory agents” (Bioorg Med Chem Lett, 2011)

What was measured:
Format in all cases: functional
BT-549 = assay: Anticancer activity against human BT549 cells after 48 hrs; conditions: BT-549, 48 h; for CC50: read-out: LC50 (the source's name)
Method in brief: (§1)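 NCI Drug Evaluation Branch 60-cell-line screen across leukemia, melanoma, lung, colon, CNS, ovarian, renal, prostate and breast panels. The incubation period is 48 h. Parameters are derived from dose–response data: GI50 is the concentration giving 50% decrease in net growth, TGI is total growth inhibition, and LC50 is net 50% loss of initial cells. Values beyond the tested range are reported as greater or less than the maximum or minimum concentration.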

MCF7 = assay: Anticancer activity against human MCF7 cells after 48 hrs; conditions: MCF7, 48 h; method in brief: as §1
LOX IMVI = assay: Anticancer activity against human LOXIMVI cells after 48 hrs; conditions: for CC50: read-out: LC50 (the source's name); method in brief: as §1
M14 = assay: Anticancer activity against human M14 cells after 48 hrs; conditions: M14, 48 h; for CC50: read-out: LC50 (the source's name); method in brief: as §1
HT-29 = assay: Anticancer activity against human HT-29 cells after 48 hrs; conditions: HT-29, 48 h; for CC50: read-out: LC50 (the source's name); method in brief: as §1
MOLT-4 = assay: Anticancer activity against human MOLT4 cells after 48 hrs; conditions: MOLT-4, 48 h
Method in brief: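 NCI 60-line panel protocol with a 48 h incubation. Per line: GI50 = concentration giving 50% decrease in net cell growth; TGI = total growth inhibition; LC50 = net 50% loss of initial cells. When the level was not reached or was exceeded, the value is given as greater or less than the highest or lowest concentration tested.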

SMILES	GI50 (BT-549)	TGI (BT-549)	CC50 (BT-549)	GI50 (MCF7)	LC50 (MCF7)	TGI (MCF7)	GI50 (LOX IMVI)	TGI (LOX IMVI)	CC50 (LOX IMVI)	GI50 (M14)	TGI (M14)	CC50 (M14)	GI50 (HT-29)	TGI (HT-29)	CC50 (HT-29)	GI50 (MOLT-4)	LC50 (MOLT-4)	TGI (MOLT-4)
Cc1cc(O)c(C2=NN(c3ccc(S(N)(=O)=O)cc3)C(c3ccccc3O)C2)cc1Cl (configuration not stated)	2.47 µM	8.18 µM	58.7 µM	2.66 µM	49.5 µM	9.77 µM	1.73 µM	3.19 µM	5.87 µM	1.76 µM	3.4 µM	6.56 µM	2.37 µM	5.1 µM	12.9 µM	4.74 µM	> 100 µM	34.4 µM
COc1ccc(C2CC(c3cc(Cl)c(C)cc3O)=NN2c2ccc(S(N)(=O)=O)cc2)cc1OC (configuration not stated)	3.03 µM	13.4 µM	95.6 µM	3.07 µM	> 100 µM	13.6 µM	3.35 µM	11 µM	37.4 µM	2.61 µM	7.26 µM	38.3 µM	2.24 µM	6.48 µM	36.9 µM	5.29 µM	> 100 µM	> 100 µM
Cc1cc(O)c(C2=NN(c3ccc(S(N)(=O)=O)cc3)C(c3ccccc3Cl)C2)cc1Cl (configuration not stated)	2.16 µM	4.74 µM	18.3 µM	1.75 µM	6.35 µM	3.33 µM	1.78 µM	3.21 µM	5.8 µM	1.85 µM	3.43 µM	6.39 µM	1.92 µM	3.63 µM	6.83 µM	4.04 µM	> 100 µM	> 100 µM
Cc1cc(O)c(C2=NN(c3ccc(S(N)(=O)=O)cc3)C(/C=C/c3ccccc3)C2)cc1Cl (configuration not stated)	6.12 µM	21.3 µM	54.5 µM	3.93 µM	40.1 µM	16.1 µM	3.94 µM	16.2 µM	40.3 µM	6.16 µM	19.3 µM	44.2 µM	3.73 µM	14.7 µM	38.3 µM	17.7 µM	> 100 µM	73.7 µM
